Measurements from ChEMBL document CHEMBL2440094, “Thiazolidinone-peptide hybrids as dengue virus protease inhibitors with antiviral activity in cell culture” (J Med Chem, 2013).
pEC50, pIC50, pKi: −log10 of the molar value. Calls of active or inactive are those of the source. The calls are words filed in the database; no cut-off is given here. Square brackets hold non-standard residues; d marks the D form. Peptide text beside a SMILES is read from it. * marks the point of attachment. Nle = CCCC[C@H](N)C(=O)O; Bz = O=C(c1ccccc1)*

Legend:
Dengue virus [1] = assay: Competitive inhibition of Dengue virus NS2B-NS3 protease expressed in Escherichia coli BL 21 (DE3) using Abz-Nle-Lys-Arg-Arg-Ser-3-(NO2)Tyr as substrate by Cornish-Bowden plot analysis
Method in brief: (§1)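 DEN2 NS2B–NS3 FRET assay run at inhibitor 0–6 μM (prior-series compounds 5–50 μM) and substrate 50, 100, 150 and 200 μM, in triplicate, with inner-filter correction. Ki from Dixon plots (1/v vs [I]) and Ki′ from Cornish-Bowden plots (S/v vs [I]). Inhibition mode assigned from these plots.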

West Nile virus = assay: Inhibition of West Nile virus NS2B-NS3 protease expressed in Escherichia coli BL 21 (DE3) using Abz-Gly-Leu-Lys-Arg-Gly-Gly-3-(NO2)Tyr as substrate at 50 uM after 15 mins
Dengue virus [2] = assay: Inhibition of Dengue virus NS2B-NS3 protease expressed in Escherichia coli BL 21 (DE3) using Abz-Nle-Lys-Arg-Arg-Ser-3-(NO2)Tyr as substrate at 50 uM after 15 mins
[3] = Inhibition of Dengue virus NS2B-NS3 protease expressed in Escherichia coli BL 21 (DE3) using Abz-Nle-Lys-Arg-Arg-Ser-3-(NO2)Tyr as substrate after 15 mins
[4] = molecular target: Prothrombin (Homo sapiens) (UniProt P00734); assay: Inhibition of thrombin (unknown origin) using Boc-Val-Pro-Arg-AMC as substrate at 25 uM after 10 mins by continuous fluorimetric assay
Method in brief: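 Thrombin (10 nM) preincubated 15 min with inhibitor (25 μM final) in 50 mM Tris-HCl pH 7.5, 150 mM NaCl, 0.05% Tween 20. Boc-Val-Pro-Arg-AMC then added to 50 μM (Km 16 μM). Fluorescence (ex 355 nm, em 460 nm) followed for 10 min as slope. Triplicate; percent inhibition versus no-inhibitor control.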

[5] = Inhibition of Dengue virus NS2B-NS3 protease expressed in Escherichia coli BL 21 (DE3) using Abz-Nle-Lys-Arg-Arg-Ser-3-(NO2)Tyr as substrate assessed as enzyme-substrate-inhibitor complex by Cornish-Bowden plot analysis; method in brief: as §1
[6] = Inhibition of Dengue virus NS2B-NS3 protease expressed in Escherichia coli BL 21 (DE3) using Abz-Nle-Lys-Arg-Arg-Ser-3-(NO2)Tyr as substrate assessed as enzyme-inhibitor complex by Cornish-Bowden plot analysis; details: in the assay text read “Dixon plot” for “Cornish-Bowden plot”; method in brief: as §1
dengue virus type 2 = assay: Antiviral activity against Dengue virus 2 infected in human Huh-7 cells assessed as inhibition of viral replication after 48 hrs by luciferase reporter gene assay; assay type: functional, organism-based; details: Huh-7, 48 h
Method in brief: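 Huh-7 cells seeded 5000/well, incubated overnight at 37 °C, then given compound (1.56–50 μM final, 2-fold series in DMEM with 10% FCS). Dengue 2 renilla luciferase reporter virus (MOI 10) added 4 h later. After 48 h at 37 °C, cells lysed and renilla luminescence read with coelenterazine. At least four wells per concentration, expressed relative to DMSO control. EC50 by nonlinear regression.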

[7] = Permeability of the compound by PAMPA; assay type: ADME; details: read-out: permeability
Method in brief: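 PAMPA with precoated trilayer lipid/oil/lipid membranes, donor wells holding 200 μM compound in PBS pH 7.4 (2% DMSO final), in triplicate. Incubated 5 h at room temperature. Donor and acceptor concentrations determined by UV plate reader or HPLC-UV against calibration curves. Pe and mass retention R calculated.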

Huh-7 = assay: Cytotoxicity against human HuH7 cells at <50 uM after 48 hrs by firefly reporter assay; assay type: cell-based; details: huh-7, 48 h
Method in brief: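 Uninfected Huh-7 cells stably expressing firefly luciferase, seeded 5000/well and incubated overnight at 37 °C. Compound added at 1.56–50 μM, plus 100, 200 and 400 μM, then incubated as for infected cells (further 48 h after the 4 h point). Firefly luminescence read with 70 μM luciferin and 2 mM ATP. Mean of three wells as percent of DMSO control.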

Compound | inhibition (Dengue virus [1]) | inhibition (West Nile virus) [%] | inhibition (Dengue virus [2]) [%] | pIC50 [3] | inhibition [4] | pKi [5] | pKi [6] | pEC50 (dengue virus type 2) | Papp [7] [×10⁻⁶ cm/s] | Activity (Huh-7)
CCCC[C@H](NC(=O)[C@H](CCCCN)NC(=O)[C@H](CCCNC(=N)N)NC(=O)c1ccc(/C=C2\SC(=O)N(Cc3ccc(C)cc3)C2=O)cc1)C(N)=O | Active | 66.7 | 97.6 | 5.32 | 9.3% | < 5.00 | 5.51 | – | – | –
CCCC[C@H](NC(=O)[C@H](CCCCN)NC(=O)[C@H](CCCNC(=N)N)NC(=O)c1ccc(/C=C2\SC(=S)N(c3ccc(OC)cc3)C2=O)cc1)C(N)=O | – | 42.9 | 92.5 | – | 8.5% | – | – | 4.37 | 0.59 | –
CCCC[C@H](NC(=O)[C@H](CCCCN)NC(=O)[C@H](CCCNC(=N)N)NC(=O)c1ccc(/C=C2\SC(=O)N(CCOC(C)=O)C2=O)cc1)C(N)=O | Active | 41.4 | 97.6 | 5.32 | 16.8% | < 5.00 | 5.44 | – | – | –
CCCC[C@H](NC(=O)[C@H](CCCCN)NC(=O)[C@H](CCCNC(=N)N)NC(=O)c1ccc(/C=C2\SC(=S)N(C)C2=O)cc1)C(N)=O | – | 35 | 89 | – | 14.8% | – | – | < 4.30 | – | Non-toxic
CCCC[C@H](NC(=O)[C@H](CCCCN)NC(=O)[C@H](CCCNC(=N)N)NC(=O)c1ccc(/C=C2\SC(=S)NC2=O)cc1)C(N)=O | – | 48.7 | 87.1 | – | 13.9% | – | – | < 4.30 | – | Non-toxic
CCCC[C@H](NC(=O)[C@H](CCCCN)NC(=O)[C@H](CCCNC(=N)N)NC(=O)c1ccc(/C=C/C(N)=O)cc1)C(N)=O | Active | 15.6 | 84.6 | 5.19 | inactive | < 4.30 | 5.09 | – | – | Non-toxic
CCCC[C@H](NC(=O)[C@H](CCCCN)NC(=O)[C@H](CCCNC(=N)N)NC(=O)c1ccc(/C=C2\SC(=O)N(CCCC)C2=O)cc1)C(N)=O | Active | 52.4 | 100 | 5.46 | 18.4% | < 5.00 | 5.47 | < 4.30 | 1.18 | –
CCCC[C@H](NC(=O)[C@H](CCCCN)NC(=O)[C@H](CCCNC(=N)N)NC(=O)c1ccc(/C=C2\SC(=O)N(C3CCCCC3)C2=O)cc1)C(N)=O | Active | 51.1 | 98.4 | 5.47 | 9.1% | < 5.00 | 5.64 | – | 1.69 | –
CCCC[C@H](NC(=O)[C@H](CCCCN)NC(=O)[C@H](CCCNC(=N)N)NC(=O)/C=C/c1ccccc1)C(N)=O | Active | 13.8 | 82.9 | 4.98 | inactive | < 4.30 | 5.16 | – | 1.26 | Non-toxic
CCCC[C@H](NC(=O)[C@H](CCCCN)NC(=O)[C@H](CCCNC(=N)N)NC(=O)c1cccc(/C=C2\SC(=O)N(C3CCCC3)C2=O)c1)C(N)=O | – | 52.9 | 92.4 | – | 13% | – | – | 4.27 | 1.9 | –
CCCC[C@H](NC(=O)[C@H](CCCCN)NC(=O)[C@H](CCCNC(=N)N)NC(=O)c1ccc(/C=C2\SC(=O)NC2=O)cc1)C(N)=O | – | 27 | 84.4 | – | 14.5% | – | – | < 4.30 | – | Non-toxic
CCCC[C@H](NC(=O)[C@H](CCCCN)NC(=O)[C@H](CCCNC(=N)N)NC(=O)/C=C1\SC(=S)N(Cc2ccc(OC)cc2)C1=O)C(N)=O | – | 15.3 | 40.9 | – | 24.7% | – | – | 4.59 | – | Non-toxic
C=CCN1C(=O)/C(=C/c2ccc(C(=O)N[C@@H](CCCNC(=N)N)C(=O)N[C@@H](CCCCN)C(=O)N[C@@H](CCCC)C(N)=O)cc2)SC1=S | – | 54.6 | 96 | – | inactive | – | – | 4.50 | 0.42 | Non-toxic
CCCC[C@H](NC(=O)[C@H](CCCCN)NC(=O)[C@H](CCCNC(=N)N)NC(=O)c1ccccc1)C(N)=O (Bz-Arg-Lys-[Nle]-NH2) | Active | 7.7 | 68.1 | 4.88 | 5.5% | < 4.30 | 4.95 | – | – | Non-toxic
CCCC[C@H](NC(=O)[C@H](CCCCN)NC(=O)[C@H](CCCNC(=N)N)NC(=O)c1ccc(/C=C2\SC(=O)N(Cc3ccc(OC)cc3)C2=O)cc1)C(N)=O | Active | 47.2 | 97 | 5.48 | 12.3% | < 5.00 | 5.66 | – | – | –
CCCC[C@H](NC(=O)[C@H](CCCCN)NC(=O)[C@H](CCCNC(=N)N)NC(=O)c1ccc(/C=C2\SC(=S)N(C3CCCC3)C2=O)cc1)C(N)=O | Active | 97.7 | 99.8 | 5.21 | inactive | < 5.00 | 5.44 | 4.52 | 2.31 | –
CCCC[C@H](NC(=O)[C@H](CCCCN)NC(=O)[C@H](CCCNC(=N)N)NC(=O)c1ccc(/C=C2\SC(=S)N(CCCC)C2=O)cc1)C(N)=O | Active | 64.7 | 97.3 | 5.21 | 11.3% | < 5.00 | 5.33 | 4.45 | 1.61 | –
CCCC[C@H](NC(=O)[C@H](CCCCN)NC(=O)[C@H](CCCNC(=N)N)NC(=O)c1ccc(/C=C2\SC(=O)N(C)C2=O)cc1)C(N)=O | – | 38.1 | 91.1 | – | 9.2% | – | – | – | – | Non-toxic
